High-throughput results from PubChem BioAssay.
RAD52 inh = inhibitors of human RAD52 DNA annealing; recombinant RAD52 DNA annealing, FRET fluorescence; inhibition, % at 18.7 µM; 360,000 tested, 0.46% active; AID 651710;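 active = every replicate showing at least 50% inhibition; inconclusive = mean inhibition at least 50% but not in every replicate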
AF4-AF9 inh = blocks AF4 peptide binding to human AF9; AlphaScreen, biotin-AF4 peptide binding to FLAG-AF9; inhibition, % at 10 µM; 350,000 tested, 0.47% active;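 active = every replicate reaching a set inhibition limit, whatever the replicate mean, cut at about 25% in these data; inconclusive = mean inhibition reaches that limit but some replicates miss it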;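 note: 0% = plate neutral control median and 100% = total signal loss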
rRNA inh HTS = inhibitors of bacterial rRNA selective over humanized ribosomes; E. coli WT GFP vs humanized-ribosome RFP mutants, fluorescence, 24 h; hits give low values; DMSO median 0, no signal -100; GFP signal change (wild-type ribosome), % (no concentration beside the values); 350,000 tested, 1.6% active;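 active = significant combined selectivity score with lowered wild-type GFP, culture density cut under 30%, mutant RFP and density less affected; inactive = any of these conditions unmet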
GSIS activator = GLuc luminescence reporter in INS-1E cells, primary screen for activators of glucose-dependent secretion of insulin; INS-1E GLuc reporter insulin secretion, 2-3 h; activation, % at 16.6 µM; 370,000 tested, 0.61% active; AID 743287;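 active = lowest replicate activation of at least 40%, so every replicate reaches that level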;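 note: 0% = median of neutral control wells and 100% = median of IBMX positive control wells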
RAD54 inh = inhibitors of human RAD54 branch migration; RAD54 Holliday junction branch migration, FAM/BHQ fluorescence; inhibition, % at 10.4 µM; 360,000 tested, 0.14% active; AID 602329;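 active = mean normalized replicate activity at least 40 and at least half of replicates scoring 40 or more; inconclusive = only one of the two criteria met; inactive = mean below 40 and under half of replicates reaching 40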;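 note: 0% = median of neutral control wells and 100% = median of positive control wells; inhibitors cause a drop in the FAM fluorescence signal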
E-selectin induc = E-selectin induction on HUVECs; HUVEC E-selectin immunofluorescence imaging; normalized: neutral wells 0, TNF-alpha wells 100; activation, % at 7.58 µM; 260,000 tested, 0.37% active;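 active = mean E-selectin-positive cell signal at least 10% of the positive control, reached in at least 60% of replicates, without over 20% cell loss; inconclusive = no rule given, readout overlaps actives, possibly toxicity-flagged; inactive = the rest, including those meeting only one limit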
Target sequence (P16581 whole entry, looked up): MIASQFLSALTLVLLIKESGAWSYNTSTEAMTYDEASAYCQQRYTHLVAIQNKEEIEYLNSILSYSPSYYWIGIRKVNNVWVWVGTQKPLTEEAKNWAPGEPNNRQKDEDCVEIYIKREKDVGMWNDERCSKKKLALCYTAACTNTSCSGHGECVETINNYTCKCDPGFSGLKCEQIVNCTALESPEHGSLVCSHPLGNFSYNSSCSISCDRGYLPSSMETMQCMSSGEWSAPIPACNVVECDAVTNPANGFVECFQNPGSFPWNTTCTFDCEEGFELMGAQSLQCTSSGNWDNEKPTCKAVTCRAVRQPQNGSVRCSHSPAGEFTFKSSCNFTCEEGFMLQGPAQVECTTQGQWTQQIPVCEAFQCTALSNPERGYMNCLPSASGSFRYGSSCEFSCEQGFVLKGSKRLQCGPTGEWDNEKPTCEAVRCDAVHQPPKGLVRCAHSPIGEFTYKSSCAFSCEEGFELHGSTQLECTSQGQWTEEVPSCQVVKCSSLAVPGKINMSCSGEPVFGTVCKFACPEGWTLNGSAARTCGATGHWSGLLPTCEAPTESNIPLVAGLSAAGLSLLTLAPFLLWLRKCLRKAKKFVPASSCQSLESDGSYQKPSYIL
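assay system = HUVEC, human umbilical vein endothelial cells | input = 3,000 HUVEC seeded per well | medium = EGM-2 growth medium on 0.1% gelatin-coated wells | dosing = one compound dose added by pin transfer | signal = immunofluorescence imaging | read-out basis = % PE-positive cells | control set = TNF-alpha, DMSO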
Rad54 DNA ctr = binds DNA, flagging false Rad54 inhibitor hits | shares compounds with RAD54 inh | Acridine orange-DNA displacement, fluorescence polarization, 20 min | AC50, µM (highest dose often 35 µM), for the others: top-dose activity change, negative = DNA binding | 460 tested, 8% active | AID 651673;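 active = signal drop giving an AC50 within twice the top valid tested concentration of each sample, actives reach about 35 µM in these data; inactive = activity opposite to expected, plus the rest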;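 note: polarization loss reports compound binding to salmon sperm DNA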
Alpha interfer = counter-screen: AlphaScreen signal interference. AC50, µM (titrated, usually from 12 µM), inactives show top-dose activity change, negative = inhibition. signal luminescence. shares compounds with AF4-AF9 inh. 530 tested, 45% active. AID 720494; cut-off not given, nearly all actives have AC50 up to about 14 µM
DNA binder FP = binds DNA, flagging false RAD52 inhibitor hits; shares compounds with RAD52 inh; Salmon sperm DNA/acridine orange FP displacement, DNA binding; AC50, µM; 1,000 tested, 8% active; AID 652128;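 active = fitted half-maximal concentration for signal loss at or below twice the highest dose tested, in every separate run, actives reach about 64 µM in these data; inconclusive = runs disagree, or flat partial signal loss, or poor fit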
AID977621 = wild-type E. coli growth inhibition versus H69 humanized strain – H69 mutant RFP, wild-type GFP, cherry-pick, dose response. activity change, negative = inhibition at 50 µM. fluorescence, 24 h. 1,900 tested, under 10 active. AID 977621. shares compounds with rRNA inh HTS;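 active = Wild-type ribosome reporter drop at least double the humanized mutant ribosome reporter drop, growth loss under a set limit; inconclusive = no clear call, values can overlap the other calls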;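 note: wild-type GFP and H69 mutant RFP strains grown together 50/50 in each well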
AID977628 = growth of wild-type and h24-humanized E. coli strains – h24 mutant RFP vs wild-type GFP, cherry-pick, dose response; shares compounds with rRNA inh HTS; E. coli WT GFP strain growth, fluorescence, 24 h; activity change, negative = inhibition at 50 µM; 1,900 tested, under 10 active; AID 977628;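 active = compound lowering the normal-ribosome reporter at least twice as much as the humanized-ribosome reporter, growth loss under a set limit; inconclusive = no clear call, values can overlap the other calls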;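 note: wild-type GFP and h24 humanized RFP strains co-cultured 1 to 1 per well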
An asterisk follows results filed as active; i = inactive; ? = inconclusive; · = not tested or not shown; ! = a repeat was not active. Sampled rows, rich in hits. Any-hit rate of the full collection: about 2.6%.

SMILES | RAD52 inh | AF4-AF9 inh | rRNA inh HTS | GSIS activator | RAD54 inh | E-selectin induc | Rad54 DNA ctr | Alpha interfer | DNA binder FP | others
CCC(=O)Nc1ccc2c(c1)C(=O)N(C)C[C@@H](OC)[C@H](C)CN(Cc1ccccc1F)[C@H](C)CO2 | -9.6 | 7.3 | -4.8 | -20.6 | -1.6 | 0.2 | · | · | ·
N#Cc1nc(-c2cccs2)oc1N1CCN(Cc2ccccc2)CC1 | -9.7 | 30.6* | -24.2 | -2.2 | · | · | · | -27.0% | ·
CCOC(=O)c1cnc2c(ccc3ccccc32)c1NCCCN(C)C | 96.4* | 0.2 | -26.2* | · | 123.5* | 0.1 | -18.5% | · | ? | AID977621=-4.27
CC(C)NC(=O)Nc1ccc2c(c1)C(=O)N([C@H](C)CO)C[C@@H](C)[C@@H](CN(C)Cc1ccc(C(F)(F)F)cc1)O2 | 9.6 | 0.5 | 4.4 | -6.0 | -2.2 | -19.6 | · | · | ·
COC(=O)c1c(NC(=O)c2ccc(S(=O)(=O)N3CC(C)OC(C)C3)cc2)sc2c1CCN(C)C2 (stereo unspecified) | 51.2* | -2.4 | 10.0 | 4.5 | 50.1* | -0.3 | 16.1% | · | i
C[C@H](CO)N1C[C@H](C)[C@H](CN(C)S(=O)(=O)c2cccs2)Oc2ccc(NC(=O)Cc3cn(C)c4ccccc34)cc2C1=O | -18.4 | -2.4 | 0.5 | -37.6 | -1.7 | · | · | · | ·
CN(C(=O)c1ccc(COc2ccccc2Cl)o1)c1ccccc1 | -14.8 | 0.3 | -56.0 | -34.5 | 0.1 | -0.1 | · | · | ·
S=C(c1ccc(-c2cccc(Cl)c2)o1)N1CCOCC1 | -7.6 | 29.5* | 0.0 | -12.2 | 0.0 | · | · | -12.4% | ·
Cc1c(OCC(=O)NC2CC(C)(C)NC(C)(C)C2)ccc2c1oc(=O)c1ccccc12 | 71.9* | 1.7 | 0.3 | 54.3 | 66.6* | -0.8 | i | · | i
C[C@@H]1CN([C@H](C)CO)C(=O)c2cc(NC(=O)Nc3ccc(C(F)(F)F)cc3)ccc2O[C@H]1CN(C)Cc1ccc(Oc2ccccc2)cc1 | 10.2 | 0.2 | -4.3 | 10.5 | -5.4 | -5.9 | · | · | ·
O=C(Nc1ccc(N2CCCC2)c(Cl)c1)c1ccc([N+](=O)[O-])o1 | -1.7 | 49.1* | -56.0 | -13.9 | · | -0.2 | · | 13µM* | ·
CN1CCN(C(c2ccc(Br)cc2)c2cc(Cl)c3cccnc3c2O)CC1 (stereo unspecified) | 7.3 | 83.5* | -52.6 | -31.8 | 2.7 | · | · | 2.8µM* | ·
CCN1CCN(c2ccc(Nc3ccnc4ccccc34)cc2)CC1 | 94.6* | 19.5 | · | · | 78.2* | 1.1 | -12.0% | · | i
Cn1c(SCC(=O)N2CCN(S(=O)(=O)c3ccccc3)CC2)nc2ccccc21 | -12.4 | 5.9 | -0.8 | · | · | · | · | · | ·
O=C1c2cccc3cc([N+](=O)[O-])cc(c23)C(=O)N1CCN1CCCC1 | 82.2* | -2.4 | 4.4 | 3.3 | 98.0* | 0.3 | 33.6µM* | · | 24.8µM*
C(=C/c1nccc2c1[nH]c1ccccc12)/c1ccc2c(c1)OCO2 | -74.4 | -13.8 | -37.3* | 15.9 | 58.5* | 20.0 | -9.0% | · | · | AID977621=12.3;AID977628=-2.17
Cc1cccc(N2CCN(C(=O)N3CCOCC3)CC2)c1C | -11.0 | -1.5 | 0.2 | 10.5 | · | · | · | · | ·
C/C=C/c1cnc2c(c1)C(=O)N([C@@H](C)CO)C[C@@H](C)[C@H](CN(C)C(=O)C1CC1)O2 | · | · | 1.2 | 9.0 | · | 0.4 | · | · | ·
CCCCOc1ccc2c(c1)C(=O)c1cc(O)ccc1-2 | -7.9 | 33.2* | 5.8 | 3.4 | · | · | · | -1.9% | ·
C[C@@H]1CN([C@H](C)CO)C(=O)Cc2cc(NC(=O)C3CC3)ccc2O[C@@H]1CN(C)Cc1ccc(Oc2ccccc2)cc1 | -0.7 | 1.2 | -12.4 | -17.4 | 16.3 | 10.5 | · | · | ·
CCOC(=O)c1c(-c2ccc(-c3ccccc3)cc2)csc1NC(=O)CNCCN(C)C | 95.2* | 31.5* | -59.2 | 180.1* | 53.5* | 1.9 | 5.1% | -32.0% | i
O=C(Nc1ccc2c(c1)[C@H]1C[C@H](CC(=O)N3CCOCC3)O[C@@H](CO)[C@H]1O2)C1CCOCC1 | -5.4 | 0.0 | 4.3 | 16.0 | -12.9 | -0.5 | · | · | ·
NC(=O)CN1CCN(CCN2C(=O)c3cccc4cccc(c34)C2=O)CC1 | 47.0 | 1.3 | -10.2 | 1.3 | 57.6* | 2.4 | -1.7% | · | i
O=C(C1CCOCC1)N1C[C@@H]2N[C@H](C1)C2c1ccc(/C=C/c2ccccc2)cc1 (stereo partly specified) | · | · | -4.6 | 2.4 | · | 0.1 | · | · | ·
Nc1c2ccccc2nc2ccccc12 | 97.8* | -2.3 | -43.2*! | -6.3 | 121.2* | 0.1 | 26µM* | · | 32.7µM*
SMILES | RAD52 inh | AF4-AF9 inh | rRNA inh HTS | GSIS activator | RAD54 inh | E-selectin induc | Rad54 DNA ctr | Alpha interfer | DNA binder FP | others
CCOc1ccc2[nH]c3c(NCCN(C)C)ncnc3c2c1 | 64.7* | 8.7 | -13.4* | 9.6 | ? | 1.4 | 0.0% | · | · | AID977621=-2.39;AID977628=?
CN(C)C(=O)C[C@@H]1CC[C@@H]2[C@H](COC[C@H](O)CN2C(=O)C2CCCC2)O1 | · | · | 2.2 | 7.9 | -0.4 | 0.3 | · | · | ·
COc1ccc(NC(=O)c2ccc(-c3ccc(-c4noc(C)n4)cc3C)cc2)cc1N1CCN(C)CC1 | 101.0* | 38.3* | · | · | 54.3* | 0.5 | 3.1% | 12µM* | i
COc1ccc(NC(=O)c2ccc3c(c2)OCCO3)cc1OC | 3.5 | 0.8 | 5.7 | 9.1 | -5.3 | -0.1 | · | · | ·
C[C@@H]1CN([C@@H](C)CO)S(=O)(=O)c2ccc(C#C[C@@H](C)O)cc2O[C@H]1CN(C)C(=O)c1ccncc1 | · | · | 5.4 | -2.4 | -4.5 | -3.8 | · | · | ·
COc1ccc2oc3cc(NCCN(C)C)ccc3c(=O)c2c1 | 79.1* | -6.2 | 11.6 | 4.2 | 86.2* | 0.1 | 1.5% | · | i
C(=C1c2ccccc2-c2ccccc21)c1ccccn1 | -6.0 | 18.8 | -7.9 | 25.0 | 3.1 | 0.2 | · | -31.0% | ·
O=[N+]([O-])c1ccc(N2CCN(c3ccc(F)cc3)CC2)cc1 | -11.4 | -1.6 | 8.0 | 0.7 | 2.6 | -0.1 | · | · | ·
Cc1ncc(CO)c(/C=N/NC(=S)Nc2ccc(Cl)c(Cl)c2)c1O | -3.2 | 29.6* | -54.5 | -53.7 | · | · | · | 13µM* | ·
CN(C)C(=O)C[C@@H]1C[C@@H]2c3cc(NS(=O)(=O)c4ccccc4)ccc3O[C@@H]2[C@H](CO)O1 | 1.7 | -0.9 | 5.8 | -3.0 | -5.3 | -0.1 | · | · | ·
c1ccc(-c2nc(NCCCN3CCOCC3)c3ccccc3n2)cc1 | · | · | · | -4.8 | ? | · | 5.9% | · | ·
